According to ChEMBL document CHEMBL1129979, “Conformationally constrained deltorphin analogs with 2-aminotetralin-2-carboxylic acid in position 3” (J Med Chem, 1997):

Legend:
[1] = target: Mu-type opioid receptor (Rattus norvegicus, UniProt P33535); assay: The binding affinity was measured using [3H]- DAGO against Opioid receptor mu 1 of rat brain
[2] = target: T1, Delta-type opioid receptor (Rattus norvegicus, UniProt P33533); assay: The binding affinity was measured using [3H]-DIDII against Opioid receptor delta 1 of rat brain
[3] = target: T1, Delta-type opioid receptor; assay: The binding affinity was measured using [3H]- TIPPsi against Opioid receptor delta 1
[4] = target: T1, Delta-type opioid receptor; assay: The binding affinity was measured using [3H]naltrindole against Opioid receptor delta 1 of rat brain
[5] = species: Mus musculus; assay: The inhibitory concentration activity was measured on electrically induced contraction of the mouse vas deferens (MVD); assay type: functional
Method in brief: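 Mouse vas deferens is mounted between platinum axial wire electrodes in Mg-free Krebs bicarbonate at 34 °C, gassed with 95% O2/5% CO2, under 0.5 g tension. After 15 min equilibration, it is stimulated transmurally at 0.1 Hz, 2 ms, 40 V (supramaximal). Dose-response curves are built by the single-dose method. IC50 is the concentration giving 50% reduction of contractions, from a Hill-equation least-squares fit of mean data.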

[6] = target: Kappa-type opioid receptor (Rattus norvegicus, UniProt P34975)
[7] = species: Cavia porcellus; assay: The inhibitory concentration activity was measured on guinea pig ileum (GPI); assay type: functional
Method in brief: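 Guinea pig ileum myenteric plexus-longitudinal muscle strips are mounted between platinum axial wire electrodes in Krebs bicarbonate at 37 °C, gassed with 95% O2/5% CO2, under 1 g tension. Strips are stimulated transmurally at 0.1 Hz, 1 ms, 40 V (supramaximal) and equilibrated 60 min before peptides are added. Single-dose dose-response curves are fitted to the Hill equation by least squares on mean data. IC50 is the concentration giving 50% reduction of contractions.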

Mu-type opioid receptor, sequence (P33535 whole entry): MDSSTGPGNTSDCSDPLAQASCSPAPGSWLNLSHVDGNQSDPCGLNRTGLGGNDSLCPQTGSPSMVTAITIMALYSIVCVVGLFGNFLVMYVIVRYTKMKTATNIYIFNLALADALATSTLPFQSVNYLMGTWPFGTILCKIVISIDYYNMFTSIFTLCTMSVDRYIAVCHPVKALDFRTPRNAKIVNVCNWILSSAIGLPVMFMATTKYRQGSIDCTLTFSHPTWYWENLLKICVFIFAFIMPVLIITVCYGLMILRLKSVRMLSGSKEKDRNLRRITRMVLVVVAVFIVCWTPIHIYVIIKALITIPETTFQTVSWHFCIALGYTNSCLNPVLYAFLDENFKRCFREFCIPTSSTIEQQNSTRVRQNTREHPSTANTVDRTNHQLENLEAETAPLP
Kappa-type opioid receptor, sequence (P34975 whole entry): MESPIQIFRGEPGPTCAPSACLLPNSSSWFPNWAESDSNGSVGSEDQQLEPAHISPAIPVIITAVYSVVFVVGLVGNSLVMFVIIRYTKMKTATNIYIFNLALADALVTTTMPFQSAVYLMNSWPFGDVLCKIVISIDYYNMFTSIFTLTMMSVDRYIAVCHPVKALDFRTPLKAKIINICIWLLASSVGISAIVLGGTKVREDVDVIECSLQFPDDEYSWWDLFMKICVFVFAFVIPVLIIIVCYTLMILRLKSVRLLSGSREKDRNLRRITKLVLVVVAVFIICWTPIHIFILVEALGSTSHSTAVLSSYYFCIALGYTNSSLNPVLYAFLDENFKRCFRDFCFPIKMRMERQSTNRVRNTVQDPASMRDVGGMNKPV
T1 sequence (P33533 whole entry): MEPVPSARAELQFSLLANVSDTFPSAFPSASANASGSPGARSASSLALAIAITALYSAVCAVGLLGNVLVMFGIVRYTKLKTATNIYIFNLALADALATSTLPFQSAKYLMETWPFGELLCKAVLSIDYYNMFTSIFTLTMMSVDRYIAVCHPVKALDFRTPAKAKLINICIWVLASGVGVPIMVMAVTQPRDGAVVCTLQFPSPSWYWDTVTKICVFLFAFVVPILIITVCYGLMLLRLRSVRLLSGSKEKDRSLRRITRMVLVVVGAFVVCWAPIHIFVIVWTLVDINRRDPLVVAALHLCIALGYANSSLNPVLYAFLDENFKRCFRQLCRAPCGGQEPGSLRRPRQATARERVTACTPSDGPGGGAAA

Row | Compound | Ki [1] [nM] | Ki [2] [nM] | Ki [3] [nM] | Ki [4] [nM] | IC50 [5] [nM] | Ki [6] [nM] | IC50 [7] [nM]
1 | CC[C@H](C)[C@H](NC(=O)[C@H](CC(=O)O)NC(=O)[C@H](Cc1ccccc1)NC(=O)[C@@H](C)NC(=O)[C@@H](N)Cc1ccc(O)cc1)C(=O)N[C@H](C(=O)NCC(N)=O)[C@@H](C)CC | 3220 | 0.056 | 0.018 | 0.047 | 0.082 | > 10000 | 4210
2 | CC(C)[C@H](NC(=O)[C@H](CC(=O)O)NC(=O)[C@H](Cc1ccccc1)NC(=O)[C@H](C)NC(=O)[C@@H](N)Cc1ccc(O)cc1)C(=O)N[C@H](C(=O)NCC(N)=O)C(C)C | – | – | – | – | 0.32 | – | > 3000
3 | CC[C@H](C)[C@H](NC(=O)[C@H](CCC(=O)O)NC(=O)[C@]1(NC(=O)[C@@H](C)NC(=O)[C@@H](N)Cc2ccc(O)cc2)CCc2ccccc2C1)C(=O)N[C@H](C(=O)NCC(N)=O)[C@@H](C)CC | 731 | 0.035 | 0.38 | 0.515 | 0.09 | > 10000 | 19600
4 | CC[C@H](C)[C@H](NC(=O)[C@H](CCC(=O)O)NC(=O)[C@H](Cc1ccccc1)NC(=O)[C@@H](C)NC(=O)[C@@H](N)Cc1ccc(O)cc1)C(=O)N[C@H](C(=O)NCC(N)=O)[C@@H](C)CC | 3190 | – | – | – | 0.5 | > 10000 | 67200
